procasp7 counter – counter-screen: procaspase-7 (human) activation. P55210. 330,000 compounds, 0.093% hits. AID 463210. activation, % at 8.5 µM. recombinant procaspase-7, Ac-DEVD-pNA absorbance 405 nm; D23A/D198A/D206A triple mutant, cannot self-cleave; scale: DMSO 0, 5 µM enzyme 100;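 active means percent activation above the screen-wide mean plus 3 SD, cut at about 25% in these data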
Target sequence (P55210 whole entry D23A/D198A/D206A): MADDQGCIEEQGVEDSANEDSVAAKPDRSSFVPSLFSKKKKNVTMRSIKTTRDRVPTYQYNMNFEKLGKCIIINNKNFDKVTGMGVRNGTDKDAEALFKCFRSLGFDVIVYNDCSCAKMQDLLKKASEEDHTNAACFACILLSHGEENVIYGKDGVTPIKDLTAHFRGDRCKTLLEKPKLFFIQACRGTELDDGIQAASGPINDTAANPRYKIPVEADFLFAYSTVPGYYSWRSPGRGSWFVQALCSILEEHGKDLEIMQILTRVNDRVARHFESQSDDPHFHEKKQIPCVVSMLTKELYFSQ
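Assay system – Uncleavable procaspase-7 mutant enzyme · Quantity – 2 µM procaspase-7 mutant as dispensed · Times – 1 h preincubation, 2 h reaction · Dosing – single nominal 8.5 µM compound dose, 0.8% DMSO final · Buffer or medium – Zinc-free 50 mM HEPES buffer, pH 7.4, with NaCl and Triton X-100 · Detection – Epi-absorbance of released pNA at 405 nm, two timepoints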
proCasp3 act – activates human procaspase-3. P42574. activation, % at 8.5 µM. 330,000 compounds, 0.11% hits. recombinant procaspase-3 D3A, Ac-DEVD-pNA absorbance 405 nm;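 active means activation above the mean of all tested compounds plus 3 SD, cut at about 21% in these data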;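 further: 0% = DMSO alone and 100% = DMSO wells spiked with extra 5 µM PC-3 D3A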
Target sequence (P42574 whole entry D9A/D28A/D175A): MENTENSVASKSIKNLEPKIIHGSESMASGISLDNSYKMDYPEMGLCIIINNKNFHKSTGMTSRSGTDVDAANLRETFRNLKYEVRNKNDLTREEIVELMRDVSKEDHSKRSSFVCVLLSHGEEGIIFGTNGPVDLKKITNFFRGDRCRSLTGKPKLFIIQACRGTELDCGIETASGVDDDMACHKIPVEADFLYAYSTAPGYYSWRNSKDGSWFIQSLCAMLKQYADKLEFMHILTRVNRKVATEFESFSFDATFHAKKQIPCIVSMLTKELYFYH
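Assay system – Procaspase-3 D3A mutant · Benchmarks – DMSO low control, extra-enzyme high control · Technique – 405 nm absorbance of p-nitroaniline, reads at 0 and 120 min · Doses – 8.5 µM nominal · Measure – % activation between DMSO and enzyme-spiked controls · Also added – Ac-DEVD-pNA chromogenic peptide substrate · Schedule – 1 h compound preincubation, 2 h substrate hydrolysis at 25 °C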
LYPLA2 counter – blocks human lysophospholipase 2, a PME1 counter-screen. O95372. recombinant LYPLA2, FP-Rh probe fluorescence polarization. inhibition, % at 5.9 µM. 320,000 compounds, 0.38% hits. AID 2177;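 active means inhibition above the screen-wide mean plus 3 SD, limit set per campaign, cut at about 26% in these data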;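 further: 0% = LYPLA2 with DMSO and 100% = wells lacking LYPLA2 enzyme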
PREPL inh – inhibitors of human prolyl oligopeptidase-like enzyme PREPL | Q4J6C6 | recombinant PREPL, fluorescence polarization activity-based probe | inhibition, % at 5.96 µM | 320,000 compounds, 0.68% hits | AID 2751;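 further: 0% = enzyme with DMSO and 100% = wells lacking enzyme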
LYPLA1 inh – blocks human lysophospholipase 1, a PME1 counter-screen. O75608. recombinant LYPLA1, FP-Rh probe fluorescence polarization. inhibition, % at 5.9 µM. 320,000 compounds, 0.16% hits. AID 2174;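 active means inhibition above the mean of all tested compounds plus 3 SD, set per campaign, cut at about 14% in these data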;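 further: inhibitors block serine hydrolase probe labeling of LYPLA1 so polarization falls; 0% = enzyme with DMSO and 100% = wells lacking LYPLA1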
LYPLA1 confirm – counter-screen for PME1 inhibitors: confirmation of human LYPLA1 inhibitors; recombinant LYPLA1, FP-Rh probe fluorescence polarization; shares compounds with LYPLA1 inh; inhibition, % at 5.9 µM; 480 compounds, 69% hits;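 active means mean inhibition across replicates above the hit cutoff set in the primary screen, cut at about 15% in these data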;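 further: loss of FP-Rh probe labeling of LYPLA1 seen as lower polarization; 0% = LYPLA1 with DMSO and 100% = wells lacking LYPLA1 enzyme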
LYPLA2 confirm – counter-screen for PME1 inhibitors: confirmation of human LYPLA2 inhibitors | AID 2232 | shares compounds with LYPLA2 counter | inhibition, % at 5.9 µM | recombinant LYPLA2, FP-Rh probe fluorescence polarization | 1,100 compounds, 72% hits;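 active means mean inhibition across replicates above the hit cutoff set in the primary screen, cut at about 26% in these data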;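 further: blocked labeling of the enzyme by serine hydrolase FP-Rh probe lowers polarization; 0% = enzyme with DMSO and 100% = wells lacking LYPLA2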
PREPL confirm – human PREPL inhibition, confirmation. shares compounds with PREPL inh. recombinant PREPL, fluorescence polarization activity probe. inhibition, % at 5.96 µM. 2,000 compounds, 67% hits;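 further: 0% = protein with DMSO and 100% = wells lacking protein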
* = called active by the depositor; i = inactive; . = no result given. The list is not random: actives were taken first. Their share in the collection is about 1.1%. Unless noted, no stated cut-off is given here; in the data, active means inhibition above about 43%; inactive means the rest.

SMILES	procasp7 counter	proCasp3 act	LYPLA2 counter	PREPL inh	LYPLA1 inh	LYPLA1 confirm	LYPLA2 confirm	PREPL confirm
COc1ccc(S(=O)(=O)N(C)CC(=O)N2CCN(c3ccc(F)cc3)CC2)cc1OC	-1	0	37*	9	22*	21*	33*	.
CNc1ccc2c3c(cccc13)C(=O)N(C)C2=O	-6	-6	82*	64*	59*	47*	59*	.
CC(C)(C)c1nc(NC(=O)Nc2ccccc2)sc1Br	5	-3	-25	12	-10	.	.	.
O=C(NCC1CC1)C1(C(F)(F)F)C/C(=C\Cc2ccccc2)CCCO1 (stereo not drawn)	-3	3	-12	-3	-1	.	.	.
Cc1cnc(C(=O)OC(C(=O)c2c[nH]c3ccccc23)c2ccccc2)cn1 (stereo not drawn)	7	3	-6	4	-3	.	.	.
CCOc1ccc(C2OC34CCCCC3C(C#N)(C#N)C2(C#N)C(=N)O4)cc1OC (stereo not drawn)	-10	-3	25	16	21*	8	.	.
CC(C)(C)c1cc(C(=O)N/N=C/c2ccc(-c3ccccc3[N+](=O)[O-])o2)n[nH]1	1	-14	36*	50*	26*	0	1	19
CSC(=NC#N)N1CCN(C(c2ccccc2)c2ccccc2)CC1	3	-9	21	8	20*	24*	.	.
C=CCn1c(NS(=O)(=O)c2ccccc2)c(S(=O)(=O)c2ccc(C)cc2)c2nc3ccccc3nc21	-25	-15	82*	47*	80*	66*	90*	13
O=C(COC(=O)Cc1ccsc1)Nc1ccc(Cl)cc1F	9	4	.	-6	.	.	.	.
Cc1sc2nc(CSCC(=O)NC3(C#N)CCCCC3)[nH]c(=O)c2c1C	6	3	-2	21	-2	.	.	.
Cc1onc(-c2ccccc2)c1C(=O)OCC(=O)Nc1ccc(C#N)cc1	-7	-1	-5	19	-2	.	.	.
COC1(OC)N=C(N)C2(C#N)C(c3ccccc3)NC(C)=CC12C#N (stereo not drawn)	5	10	-2	1	0	.	.	.
N#Cc1cc2c(ccc3ccccc32)oc1=O	7	3	-7	4	2	.	.	.
Cc1ccc(C(=O)OCC(=O)NC2CC2)cc1S(=O)(=O)N1CCOCC1	6	3	6	5	1	.	.	.
CCN1/C(=C/C=C/c2oc3ccc(-c4ccccc4)cc3[n+]2CC)Oc2ccc(-c3ccccc3)cc21	-4	1	64*	67*	58*	-47	-176	-12
O=S(=O)(Nc1cc2nc3ccccc3nc2n1Cc1ccccc1)c1ccc(Cl)cc1	-22	-16	57*	50*	54*	45*	93*	42
CCOc1cc(/C=N/NC(=O)c2ccccn2)ccc1OC(=O)c1ccc(F)cc1	7	-7	-16	28	-10	.	.	.
Cc1cc(O)ccc1N=Cc1c(C(F)(F)F)[nH][nH]c1=O	-34	-13	86*	70*	71*	5	6	13
C#CCOCCOCCOCCNc1nc(N2CCN(C(=O)[C@H](Cc3cc4ccccc4[nH]3)n3cc([C@@H](N)C(C)CC)nn3)CC2)nc(N2CCN(C(=O)[C@H](Cc3cc4ccccc4[nH]3)n3cc([C@@H](N)Cc4ccc(O)cc4)nn3)CC2)n1 (stereo partly drawn)	2	-3	-20	58*	17*	34*	.	57*
NC(=O)c1ccc(Oc2ccc(-c3nnco3)cc2)c([N+](=O)[O-])c1	9	2	8	18	-2	.	.	.
OCC1OC(Oc2cccc3ccccc23)C(O)C(O)C1O (stereo not drawn)	10	0	-2	-6	-2	.	.	.
COc1ccc(C(=O)NC2CC2)cc1OC1CCN(Cc2ccc(F)cc2Cl)CC1	-4	1	-6	-39	2	.	.	.
CCCCCCc1ccc(OC(=O)c2ccncc2)cc1	25	5	13	7	-3	.	.	.
CC(=O)[C@]1(O)Cc2c(O)c3c(c(O)c2[C@@H](O[C@H]2C[C@H](N)[C@H](O)[C@H](C)O2)C1)C(=O)c1ccccc1C3=O	-7	0	74*	66*	77*	78*	.	85*
SMILES	procasp7 counter	proCasp3 act	LYPLA2 counter	PREPL inh	LYPLA1 inh	LYPLA1 confirm	LYPLA2 confirm	PREPL confirm
C(=N\n1cnnc1)/c1ccc(OCc2cccc3ccccc23)cc1	11	-2	52*	50*	16*	20*	39*	43
COc1cc(-c2cc3nc4ccccc4n3c(N)c2C#N)cc(OC)c1OC	2	-8	-4	11	-1	.	.	.
O=C(c1cc(COc2cccc(C(F)(F)F)c2)on1)N1CCC(Oc2cccnc2)CC1	-8	3	35*	6	40*	50*	38*	.
Cc1ccc(N=Nc2ccc(O)c3ncccc23)cc1C	1	1	-1	4	-2	.	.	.
Cc1ccc(SCC(=O)OCC(=O)N(C)CC(=O)Nc2ccc(F)cc2)cc1	-1	-4	3	4	0	.	.	.
CN(c1ccccc1)S(=O)(=O)c1ccc(NC(=O)c2ccc(-c3ccccc3)cc2)cc1	10	1	30*	-14	22*	26*	35*	.
Oc1ccc(Cl)cc1CNCc1cccc2ccccc12	2	0	-2	-21	-1	.	.	.
O=C(NCCNC(=O)c1cc(OCC(F)(F)F)ccc1OCC(F)(F)F)Nc1cccc(C(F)(F)F)c1	3	9	61*	-9	33*	44*	50*	.
N#CCN(CC#N)C(=O)C1c2ccccc2Oc2ccccc21	8	-1	105*	75*	87*	2	0	-4
C/C(=N\Nc1ccc([N+](=O)[O-])cc1)c1ccc(-n2nncc2C)cc1	-21	-8	8	18	1	.	.	.
COC(=O)c1ccccc1-c1c2ccc(=N)cc-2oc2cc(N)ccc12	-1	-6	191*	151*	170*	130*	155*	151*
